Results as given in ChEMBL document CHEMBL1154674, “Synthesis and evaluation of three 18F-labeled aminophenylbenzothiazoles as amyloid imaging agents” (J Med Chem, 2009).
One block for each compound: values may come before it.

Assays:
Type in all cases: ADME, organism-based, Macaca mulatta
[1] = Drug level in normal rhesus monkey thalamus assessed as standard uptake value at 96.3 MBq, iv after 14 mins by microPET; conditions: in vivo
[2] = Drug level in normal rhesus monkey frontal cortex assessed as standard uptake value at 96.3 MBq, iv after 65 mins by microPET; conditions: in vivo
[3] = Drug level in normal rhesus monkey frontal cortex assessed as standard uptake value at 96.3 MBq, iv after 175 mins by microPET; conditions: in vivo
[4] = Drug level in normal rhesus monkey cerebellum assessed as standard uptake value at 96.3 MBq, iv after 165 mins by microPET; conditions: in vivo, 2.75 h
Procedure, shortened: (§1)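 One normal rhesus monkey, each tracer given iv via the vena saphena (81.2, 96.3 or 109.4 MBq), with 1 day between tracer injections. Dynamic brain μPET over 180 min used frames of 5 × 60 s, 5 × 120 s, 9 × 300 s and 12 × 600 s. Images were reconstructed by filtered back projection with a RAMP filter. Regional time-activity curves were expressed as SUV.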

[5] = Drug level in normal rhesus monkey pons assessed as standard uptake value at 96.3 MBq, iv after 105 mins by microPET; conditions: in vivo, 1.75 h
[6] = Drug level in normal rhesus monkey parietal cortex assessed as standard uptake value at 96.3 MBq, iv after 37.5 mins by microPET; conditions: in vivo, 0.625 h
[7] = Drug level in normal rhesus monkey frontal cortex assessed as standard uptake value at 96.3 MBq, iv after 4.5 mins by microPET; conditions: in vivo, 0.075 h
[8] = Drug level in normal rhesus monkey parietal cortex assessed as standard uptake value at 109.4 MBq, iv after 4.5 mins by microPET; conditions: in vivo, 0.075 h
[9] = Drug level in normal rhesus monkey frontal cortex assessed as standard uptake value at 109.4 MBq, iv after 0.125 mins by microPET; conditions: in vivo, 7 s
[10] = Drug level in normal rhesus monkey cerebellum assessed as standard uptake value at 109.4 MBq, iv after 9.5 mins by microPET; conditions: in vivo
[11] = Drug level in normal rhesus monkey cerebellum assessed as standard uptake value at 109.4 MBq, iv after 105 mins by microPET; conditions: in vivo, 1.75 h
[12] = Drug level in normal rhesus monkey pons assessed as standard uptake value at 109.4 MBq, iv after 12.5 mins by microPET; conditions: in vivo
[13] = Drug level in normal rhesus monkey cerebellum assessed as standard uptake value at 109.4 MBq, iv after 27.5 mins by microPET; conditions: in vivo
Procedure, shortened: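 Single normal rhesus monkey; each tracer given iv via the vena saphena, with 1 day between tracer injections. Dynamic μPET ran 180 min (5×60 s, 5×120 s, 9×300 s, 12×600 s). Images were reconstructed by filtered back projection with a RAMP filter. Regional time-activity curves were expressed as SUV.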

[14] = Drug level in normal rhesus monkey thalamus assessed as standard uptake value at 109.4 MBq, iv after 12.5 mins by microPET; conditions: in vivo
[15] = Drug level in normal rhesus monkey cerebellum assessed as standard uptake value at 109.4 MBq, iv after 12.5 mins by microPET; conditions: in vivo
[16] = Drug level in normal rhesus monkey thalamus assessed as standard uptake value at 109.4 MBq, iv after 123 mins by microPET; conditions: in vivo, 2.05 h
[17] = Drug level in normal rhesus monkey frontal cortex assessed as standard uptake value at 109.4 MBq, iv after 9.5 mins by microPET; conditions: in vivo
[18] = Drug level in normal rhesus monkey cerebellum assessed as standard uptake value at 109.4 MBq, iv after 15.5 mins by microPET; conditions: in vivo
[19] = Drug level in normal rhesus monkey parietal cortex assessed as standard uptake value at 109.4 MBq, iv after 69 mins by microPET; conditions: in vivo, 1.15 h
[20] = Drug level in normal rhesus monkey cerebellum assessed as standard uptake value at 81.2 MBq, iv after 47.5 mins by microPET; conditions: in vivo; procedure, shortened: as §1
[21] = Drug level in normal rhesus monkey pons assessed as standard uptake value at 81.2 MBq, iv after 6 mins by microPET; conditions: in vivo, 0.1 h
[22] = Drug level in normal rhesus monkey parietal cortex assessed as standard uptake value at 81.2 MBq, iv after 57.5 mins by microPET; conditions: in vivo
[23] = Drug level in normal rhesus monkey parietal cortex assessed as standard uptake value at 81.2 MBq, iv after 22.5 mins by microPET; conditions: in vivo, 0.375 h
[24] = Drug level in normal rhesus monkey white matter assessed as standard uptake value at 81.2 MBq, iv after 57.5 mins by microPET; conditions: in vivo
[25] = Drug level in normal rhesus monkey thalamus assessed as standard uptake value at 81.2 MBq, iv after 4.5 mins by microPET; conditions: in vivo, 0.075 h
[26] = Drug level in normal rhesus monkey frontal cortex assessed as standard uptake value at 81.2 MBq, iv after 27.5 mins by microPET; conditions: in vivo
[27] = Drug level in normal rhesus monkey pons assessed as standard uptake value at 81.2 MBq, iv after 1.5 mins by microPET; conditions: in vivo, 0.025 h
[28] = Drug level in normal rhesus monkey frontal cortex assessed as standard uptake value at 81.2 MBq, iv after 6 mins by microPET; conditions: in vivo, 0.1 h
[29] = Drug level in normal rhesus monkey pons assessed as standard uptake value at 152.9 MBq, iv after 32.5 mins by microPET; conditions: in vivo
[30] = Drug level in normal rhesus monkey white matter assessed as standard uptake value at 152.9 MBq, iv after 0.5 mins by microPET; conditions: in vivo
[31] = Drug level in normal rhesus monkey white matter assessed as standard uptake value at 152.9 MBq, iv after 17.5 mins by microPET; conditions: in vivo
[32] = Drug level in normal rhesus monkey white matter assessed as standard uptake value at 152.9 MBq, iv after 8 mins by microPET; conditions: in vivo
[33] = Drug level in normal rhesus monkey parietal cortex assessed as standard uptake value at 152.9 MBq, iv after 65 mins by microPET; conditions: in vivo
[34] = Drug level in normal rhesus monkey cerebellum assessed as standard uptake value at 152.9 MBq, iv after 75 mins by microPET; conditions: in vivo, 1.25 h
Procedure, shortened: (§2)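 Single normal rhesus monkey; tracer given iv via the vena saphena, 1 day apart from the other tracer injections. Dynamic μPET ran 90 min (5×60 s, 5×120 s, 9×300 s, 3×600 s). Images were reconstructed by filtered back projection with a RAMP filter. Regional time-activity curves were expressed as SUV.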

[35] = Drug level in normal rhesus monkey parietal cortex assessed as standard uptake value at 152.9 MBq, iv after 10 mins by microPET; conditions: in vivo
[36] = Drug level in normal rhesus monkey pons assessed as standard uptake value at 152.9 MBq, iv after 27.5 mins by microPET; conditions: in vivo
[37] = Drug level in normal rhesus monkey frontal cortex assessed as standard uptake value at 152.9 MBq, iv after 42.5 mins by microPET; conditions: in vivo; procedure, shortened: as §2
[38] = Drug level in normal rhesus monkey parietal cortex assessed as standard uptake value at 152.9 MBq, iv after 0.5 mins by microPET; conditions: in vivo

SUV [1]: 2.33
SUV [2]: 1.79
SUV [3]: 1.49
SUV [4]: 0.79
SUV [5]: 1.72
SUV [6]: 1.84
SUV [7]: 1.64
Structure (SMILES): CN(C)c1ccc2nc(-c3ccc([18F])cc3)sc2c1

SUV [8]: 5.12
SUV [9]: -0.06
SUV [10]: 5.44
SUV [11]: 2.5
SUV [12]: 4.65
SUV [13]: 4.16
SUV [14]: 5.39
SUV [15]: 5.33
SUV [16]: 4.63
SUV [17]: 5.43
SUV [18]: 4.94
SUV [19]: 4.1
Structure (SMILES): Nc1ccc2nc(-c3ccc([18F])cc3)sc2c1

SUV [20]: 1.883
SUV [21]: 4.164
SUV [22]: 3.575
SUV [23]: 4.538
SUV [24]: 3.796
SUV [25]: 4.054
SUV [26]: 5.784
SUV [27]: 2.731
SUV [28]: 5.127
Structure (SMILES): CNc1ccc2nc(-c3ccc([18F])cc3)sc2c1

SUV [29]: 1.365
SUV [30]: 0.038
SUV [31]: 1.328
SUV [32]: 1.421
SUV [33]: 0.69
SUV [34]: 0.665
SUV [35]: 2.18
SUV [36]: 1.583
SUV [37]: 0.84
SUV [38]: 0.039
Structure (SMILES): [11CH3]Nc1ccc(-c2nc3ccc(O)cc3s2)cc1 [PITTSBURGH COMPOUND B]
